Where “and” joins values, the source holds several entries; their conditions need not be identical. Equal entries are not always repeated. Where two headings read alike, the source gives them in different places.
Key:
[1] = format: in vivo, human; settings: for Mean sirolimus oral clearance: allometrically scaled (0.75, 70 kg)
Outline: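 Oral dosing began at 0.8 mg/m2 twice daily, then adjusted to trough targets of 10 to 15 ng/ml. Concentrations were drawn at 8–14 days, then every 2 weeks (LLOQ 1.0 ng/ml). First-4-week samples (1–3 per patient) fed a Bayesian one-compartment estimator with pediatric neurofibromatosis priors, estimating clearance only. Clearances were scaled allometrically (exponent 0.75, 70 kg), and an Emax fit against age gave CLmatured and Age50.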

CYP3A = format: in vitro ADME, human; settings: ketoconazole at 1 µM; nine individual pediatric liver microsomes aged 1 month to 4 years; mean ± SD
Outline: (§1)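 Substrate depletion of the test compound in nine individual pediatric liver microsomes in 100 mM potassium phosphate (pH 7.4) at 37°C, with and without CYP-selective inhibitor (1 µM; ketoconazole for CYP3A, montelukast for CYP2C8). NADPH regenerating system starts the reaction (t=0). Serial aliquots are extracted with methanol/ZnSO4 plus internal standard and analysed by online SPE-LC-MS/MS. kel comes from the log %-remaining vs time slope. % contribution is calculated from kel with and without inhibitor.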

CYP2C8 = molecular target: T1, CYP2C8 (Homo sapiens, UniProt P10632); format: in vitro ADME; settings: montelukast at 1 µM; nine individual pediatric liver microsomes aged 1 month to 4 years; mean ± SD
T1 sequence (P10632 1-490): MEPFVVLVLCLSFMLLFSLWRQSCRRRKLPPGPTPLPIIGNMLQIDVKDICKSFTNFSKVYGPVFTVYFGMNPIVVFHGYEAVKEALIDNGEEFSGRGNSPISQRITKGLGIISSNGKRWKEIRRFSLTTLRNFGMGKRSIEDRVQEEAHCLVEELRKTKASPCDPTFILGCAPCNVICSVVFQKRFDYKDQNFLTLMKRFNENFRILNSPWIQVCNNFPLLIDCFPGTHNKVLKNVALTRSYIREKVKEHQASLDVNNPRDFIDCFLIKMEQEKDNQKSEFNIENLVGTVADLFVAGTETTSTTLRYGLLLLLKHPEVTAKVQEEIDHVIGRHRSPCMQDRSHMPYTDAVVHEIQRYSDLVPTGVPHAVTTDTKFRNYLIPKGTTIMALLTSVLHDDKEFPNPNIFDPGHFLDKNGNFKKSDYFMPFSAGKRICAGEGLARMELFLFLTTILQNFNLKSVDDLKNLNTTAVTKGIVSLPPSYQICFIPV
Outline: as §1

recombinant CYP3A7 = recombinant CYP3A7 (Homo sapiens, UniProt P24462); assay: Substrate depletion assay with recombinant CYP3A7; format: in vitro ADME
Outline: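 Recombinant CYP3A7 (with reductase and cytochrome b5) was brought to 0.4 mg/ml protein with blank microsomes and incubated with sirolimus in 100 mM potassium phosphate, pH 7.4, at 37°C with shaking. NADPH regenerating system started the reaction (t = 0), with aliquots taken at serial times. Sirolimus remaining was measured by on-line SPE–HPLC–MS/MS against an internal standard. The slope of log % remaining versus time was converted to CLint per pmol CYP.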

[2] = system: P-glycoprotein (MDR1/ABCB1); settings: cited from earlier work

Chain of recombinant CYP3A7 (P24462 whole entry): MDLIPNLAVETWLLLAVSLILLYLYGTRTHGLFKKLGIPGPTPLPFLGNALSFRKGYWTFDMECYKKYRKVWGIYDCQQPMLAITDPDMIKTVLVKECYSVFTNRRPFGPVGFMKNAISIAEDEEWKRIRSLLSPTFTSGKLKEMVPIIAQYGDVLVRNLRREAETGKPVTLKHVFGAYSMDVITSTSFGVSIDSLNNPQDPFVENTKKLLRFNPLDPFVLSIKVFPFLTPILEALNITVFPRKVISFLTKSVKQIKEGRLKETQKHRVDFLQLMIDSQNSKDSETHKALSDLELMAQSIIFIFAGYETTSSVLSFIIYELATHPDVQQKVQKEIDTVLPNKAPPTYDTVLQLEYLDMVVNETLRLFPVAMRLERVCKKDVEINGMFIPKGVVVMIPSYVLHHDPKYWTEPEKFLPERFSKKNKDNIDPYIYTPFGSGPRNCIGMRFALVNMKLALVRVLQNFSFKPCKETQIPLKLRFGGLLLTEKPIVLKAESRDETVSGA

## CO[C@H]1C[C@@H]2CC[C@@H](C)[C@@](O)(O2)C(=O)C(=O)N2CCCC[C@H]2C(=O)O[C@H]([C@H](C)C[C@@H]2CC[C@@H](O)[C@H](OC)C2)CC(=O)[C@H](C)/C=C(\C)[C@@H](O)[C@@H](OC)C(=O)[C@H](C)C[C@H](C)/C=C/C=C/C=C/1C [sirolimus]
[1]; age group 1 year (≥1, <2), n=5
  Mean sirolimus oral clearance: 17 ± 4 L/h
[1]; age group 1–8 months (<1), n=9
  Mean sirolimus oral clearance: 11 ± 3 L/h
[1]; age group 2 years (≥2, <3), n=3
  Mean sirolimus oral clearance: 21 ± 3 L/h
[1]; age group 3–18 years (≥3), n=27
  Mean sirolimus oral clearance: 18 ± 6 L/h
[1]; clinical clearance estimates, patients 1 months to 3 years, n = 20, Emax model
  Observed CLmatured: 19.4 ± 2.2 L/h/70 kg
CYP3A
  % of Contribution of CYP3A to sirolimus metabolism: 95.8% and 95.8±4.8%
CYP2C8
  % of Contribution of CYP2C8 to sirolimus metabolism: less than 10% and 8.5±4.3%
Recombinant CYP3A7; CYP3A4 value from ref 17
  fold lower CLint of CYP3A7 than reported CYP3A4 activity: 30 fold
Recombinant CYP3A7; CYP3A5 value from ref 17
  fold lower CLint of CYP3A7 than reported CYP3A5 activity: 13 fold
Recombinant CYP3A7; substrate depletion, 37°C, pH 7.4
  CLint for recombinant CYP3A7: 0.30 µl/min/pmol CYP protein
[2]
  substrate of P-glycoprotein (MDR1/ABCB1): substrate

Reference: article PMC4360665 (CPT: Pharmacometrics & Systems Pharmacology, 2015)
